Measured values reported in ChEMBL document CHEMBL1144859, “Synthesis and evaluation of homodimeric GnRHR antagonists having a rigid bis-propargylated benzene core” (Bioorg Med Chem, 2008).

What was measured:
[1] = molecular target: T1, Gonadotropin-releasing hormone receptor (Homo sapiens, UniProt P30968); experiment: Displacement of [125I]triptorelin from human GnRHR expressed in CHO cells; format: cell-based
T1 sequence (P30968 whole entry): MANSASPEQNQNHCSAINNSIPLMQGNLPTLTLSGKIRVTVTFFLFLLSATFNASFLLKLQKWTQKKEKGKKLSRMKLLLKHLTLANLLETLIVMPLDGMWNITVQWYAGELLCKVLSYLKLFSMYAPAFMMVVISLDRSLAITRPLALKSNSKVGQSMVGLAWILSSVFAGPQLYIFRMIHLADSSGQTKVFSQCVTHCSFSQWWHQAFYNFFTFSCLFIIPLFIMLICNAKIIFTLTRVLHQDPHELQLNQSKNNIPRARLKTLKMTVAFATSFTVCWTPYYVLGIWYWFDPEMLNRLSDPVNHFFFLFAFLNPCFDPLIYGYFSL
How it was run: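 Membranes from CHO cells stably expressing human GnRHR (20 μg protein) in 50 mM Tris-HCl pH 7.4, 2 mM MgCl2, 0.1% BSA, with 30,000 cpm [125I]triptorelin and five competitor concentrations, 45 min at 22 °C. Nonspecific binding was set with 1 μM ganirelix. Samples were filtered on PEI-soaked GF/B and counted by gamma counter.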

[2] = molecular target: T2, Gonadotropin-releasing hormone receptor (Homo sapiens) (UniProt P30968); experiment: Antagonist activity at human recombinant GnRHR expressed in CHOK1 cells assessed as reduction in luminescence signal at 10 uM by luciferase reporter gene assay; format: functional, cell-based; settings: CHO-K1
T2 sequence (whole entry): T1 sequence (P30968 whole entry)
How it was run: (§1)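 CHO-K1 cells stably expressing human GnRHR plus NFAT-luciferase reporter, grown in DMEM/10% FBS with geneticin, harvested and suspended in DMEM with insulin, apo-transferrin and 3% DMSO (7500 cells/well). Compounds (10 μM to 0.3 nM final, half-log) preincubated 30 min, then GnRH 3 nM final (EC80) for 4 h; luciferase substrate added, 1 h at room temperature in the dark; luminescence read.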

[3] = molecular target: T2, Gonadotropin-releasing hormone receptor (Homo sapiens); experiment: Antagonist activity at human recombinant GnRHR expressed in CHOK1 cells assessed as reduction in luminescence signal at 3 uM by luciferase reporter gene assay; format: functional, cell-based; settings: CHO-K1; how it was run: as §1
[4] = molecular target: T1, Gonadotropin-releasing hormone receptor; experiment: Antagonist activity at human recombinant GnRHR expressed in CHOK1 cells assessed as reduction in luminescence signal by luciferase reporter gene assay; format: functional, cell-based, CHO-K1; how it was run: as §1
[5] = Cytotoxicity against human GnRHR expressing CHO cells assessed as cell viability at 10 uM after 4 hrs; format: cell-based, Cricetulus griseus; settings: chinese hamster, read-out: Activity
How it was run: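 CHO cells with human GnRHR and luciferase reporter, plated in assay medium with or without 10 μM compound, 4 h at 37 °C. Cells were then trypsinised and suspended in PBS, mixed 1:1 with 0.8% trypan blue, and live cells were counted by hemocytometer.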

| Ki [1] [nM] | Efficacy [2] [%] | Efficacy [3] [%] | IC50 [4] [nM] | Compound | viability at 4 h, 10 µM [5] [%] |
| --- | --- | --- | --- | --- | --- |
| 930 | 67 | 31 | – | CCNC(=O)Nc1ccc(-c2nc3n(Cc4c(F)cccc4F)cc(C(=O)OCC)c(=O)n3c2CN(CC(=O)N2CCC[C@H]2C(=O)NCC#Cc2cccc(C#CCNC(=O)[C@@H]3CCCN3C(=O)CN(Cc3ccccc3)Cc3c(-c4ccc(NC(=O)NCC)cc4)nc4n(Cc5c(F)cccc5F)cc(C(=O)OCC)c(=O)n34)c2)Cc2ccccc2)cc1 | – |
| 1600 | 61 | 63 | 1100 | CCNC(=O)Nc1ccc(-c2nc3n(Cc4c(F)cccc4F)cc(C(=O)OCC)c(=O)n3c2CN(CC(=O)N[C@@H](C)C(=O)NCC#Cc2ccccc2)Cc2ccccc2)cc1 | – |
| 380 | 99 | 97 | 440 | CCNC(=O)Nc1ccc(-c2nc3n(Cc4c(F)cccc4F)cc(C(=O)OCC)c(=O)n3c2CN(CC(=O)NCCCCCC(=O)NCC#Cc2ccccc2)Cc2ccccc2)cc1 | – |
| 530 | 59 | 34 | – | CCNC(=O)Nc1ccc(-c2nc3n(Cc4c(F)cccc4F)cc(C(=O)OCC)c(=O)n3c2CN(CC(=O)NCC(=O)NCC#Cc2ccc(C#CCNC(=O)CNC(=O)CN(Cc3ccccc3)Cc3c(-c4ccc(NC(=O)NCC)cc4)nc4n(Cc5c(F)cccc5F)cc(C(=O)OCC)c(=O)n34)cc2)Cc2ccccc2)cc1 | – |
| 930 | 58 | 44 | – | CCNC(=O)Nc1ccc(-c2nc3n(Cc4c(F)cccc4F)cc(C(=O)OCC)c(=O)n3c2CN(CC(=O)NCCCCCC(=O)NCC#Cc2cccc(C#CCNC(=O)CCCCCNC(=O)CN(Cc3ccccc3)Cc3c(-c4ccc(NC(=O)NCC)cc4)nc4n(Cc5c(F)cccc5F)cc(C(=O)OCC)c(=O)n34)c2)Cc2ccccc2)cc1 | – |
| 260 | 89 | 87 | 560 | CCNC(=O)Nc1ccc(-c2nc3n(Cc4c(F)cccc4F)cc(C(=O)OCC)c(=O)n3c2CN(CC(=O)N2CCC[C@H]2C(=O)NCC#Cc2ccccc2)Cc2ccccc2)cc1 | – |
| 400 | 86 | 68 | – | CCNC(=O)Nc1ccc(-c2nc3n(Cc4c(F)cccc4F)cc(C(=O)OCC)c(=O)n3c2CN(CC(=O)N2CCC(C(=O)NCC#Cc3cccc(C#CCNC(=O)C4CCN(C(=O)CN(Cc5ccccc5)Cc5c(-c6ccc(NC(=O)NCC)cc6)nc6n(Cc7c(F)cccc7F)cc(C(=O)OCC)c(=O)n56)CC4)c3)CC2)Cc2ccccc2)cc1 | – |
| 5300 | 14 | 18 | – | CCNC(=O)Nc1ccc(-c2nc3n(Cc4c(F)cccc4F)cc(C(=O)OCC)c(=O)n3c2CN(CC(=O)N[C@@H](C)C(=O)NCC#Cc2cccc(C#CCNC(=O)[C@H](C)NC(=O)CN(Cc3ccccc3)Cc3c(-c4ccc(NC(=O)NCC)cc4)nc4n(Cc5c(F)cccc5F)cc(C(=O)OCC)c(=O)n34)c2)Cc2ccccc2)cc1 | – |
| 770 | 60 | 64 | 520 | CCNC(=O)Nc1ccc(-c2nc3n(Cc4c(F)cccc4F)cc(C(=O)OCC)c(=O)n3c2CN(CC(=O)N[C@H](C(=O)NCC#Cc2ccccc2)C(C)C)Cc2ccccc2)cc1 | – |
| 2200 | 43 | 28 | – | CCNC(=O)Nc1ccc(-c2nc3n(Cc4c(F)cccc4F)cc(C(=O)OCC)c(=O)n3c2CN(CC(=O)N[C@H](C(=O)NCC#Cc2cccc(C#CCNC(=O)[C@@H](NC(=O)CN(Cc3ccccc3)Cc3c(-c4ccc(NC(=O)NCC)cc4)nc4n(Cc5c(F)cccc5F)cc(C(=O)OCC)c(=O)n34)C(C)C)c2)C(C)C)Cc2ccccc2)cc1 | – |
| 480 | 52 | 42 | – | CCNC(=O)Nc1ccc(-c2nc3n(Cc4c(F)cccc4F)cc(C(=O)OCC)c(=O)n3c2CN(CC(=O)N[C@@H](C)C(=O)NCC#Cc2ccc(C#CCNC(=O)[C@H](C)NC(=O)CN(Cc3ccccc3)Cc3c(-c4ccc(NC(=O)NCC)cc4)nc4n(Cc5c(F)cccc5F)cc(C(=O)OCC)c(=O)n34)cc2)Cc2ccccc2)cc1 | – |
| 600 | 85 | 68 | – | CCNC(=O)Nc1ccc(-c2nc3n(Cc4c(F)cccc4F)cc(C(=O)OCC)c(=O)n3c2CN(CC(=O)NCCCC(=O)NCC#Cc2ccc(C#CCNC(=O)CCCNC(=O)CN(Cc3ccccc3)Cc3c(-c4ccc(NC(=O)NCC)cc4)nc4n(Cc5c(F)cccc5F)cc(C(=O)OCC)c(=O)n34)cc2)Cc2ccccc2)cc1 | 95 |
| 580 | 96 | 97 | 680 | CCNC(=O)Nc1ccc(-c2nc3n(Cc4c(F)cccc4F)cc(C(=O)OCC)c(=O)n3c2CN(CC(=O)NCCCC(=O)NCC#Cc2ccccc2)Cc2ccccc2)cc1 | 95 |
| 510 | 48 | 35 | – | CCNC(=O)Nc1ccc(-c2nc3n(Cc4c(F)cccc4F)cc(C(=O)OCC)c(=O)n3c2CN(CC(=O)N2CCC(C(=O)NCC#Cc3ccc(C#CCNC(=O)C4CCN(C(=O)CN(Cc5ccccc5)Cc5c(-c6ccc(NC(=O)NCC)cc6)nc6n(Cc7c(F)cccc7F)cc(C(=O)OCC)c(=O)n56)CC4)cc3)CC2)Cc2ccccc2)cc1 | – |
| 170 | 95 | 92 | 460 | CCNC(=O)Nc1ccc(-c2nc3n(Cc4c(F)cccc4F)cc(C(=O)OCC)c(=O)n3c2CN(CC(=O)NCC(=O)NCC#Cc2ccccc2)Cc2ccccc2)cc1 | – |
| 720 | 34 | 31 | – | CCNC(=O)Nc1ccc(-c2nc3n(Cc4c(F)cccc4F)cc(C(=O)OCC)c(=O)n3c2CN(CC(=O)N[C@H](C(=O)NCC#Cc2ccc(C#CCNC(=O)[C@@H](NC(=O)CN(Cc3ccccc3)Cc3c(-c4ccc(NC(=O)NCC)cc4)nc4n(Cc5c(F)cccc5F)cc(C(=O)OCC)c(=O)n34)C(C)C)cc2)C(C)C)Cc2ccccc2)cc1 | – |
| 1100 | 9 | 20 | – | CCNC(=O)Nc1ccc(-c2nc3n(Cc4c(F)cccc4F)cc(C(=O)OCC)c(=O)n3c2CN(CC(=O)NCC(=O)NCC#Cc2cccc(C#CCNC(=O)CNC(=O)CN(Cc3ccccc3)Cc3c(-c4ccc(NC(=O)NCC)cc4)nc4n(Cc5c(F)cccc5F)cc(C(=O)OCC)c(=O)n34)c2)Cc2ccccc2)cc1 | – |
| 140 | 82 | 83 | 460 | CCNC(=O)Nc1ccc(-c2nc3n(Cc4c(F)cccc4F)cc(C(=O)OCC)c(=O)n3c2CN(CC(=O)N2CCC(C(=O)NCC#Cc3ccccc3)CC2)Cc2ccccc2)cc1 | – |
| 740 | 65 | 46 | – | CCNC(=O)Nc1ccc(-c2nc3n(Cc4c(F)cccc4F)cc(C(=O)OCC)c(=O)n3c2CN(CC(=O)N2CCC[C@H]2C(=O)NCC#Cc2ccc(C#CCNC(=O)[C@@H]3CCCN3C(=O)CN(Cc3ccccc3)Cc3c(-c4ccc(NC(=O)NCC)cc4)nc4n(Cc5c(F)cccc5F)cc(C(=O)OCC)c(=O)n34)cc2)Cc2ccccc2)cc1 | – |
| 820 | 57 | 40 | – | CCNC(=O)Nc1ccc(-c2nc3n(Cc4c(F)cccc4F)cc(C(=O)OCC)c(=O)n3c2CN(CC(=O)NCCCC(=O)NCC#Cc2cccc(C#CCNC(=O)CCCNC(=O)CN(Cc3ccccc3)Cc3c(-c4ccc(NC(=O)NCC)cc4)nc4n(Cc5c(F)cccc5F)cc(C(=O)OCC)c(=O)n34)c2)Cc2ccccc2)cc1 | – |
| 620 | 67 | 54 | – | CCNC(=O)Nc1ccc(-c2nc3n(Cc4c(F)cccc4F)cc(C(=O)OCC)c(=O)n3c2CN(CC(=O)NCCCCCC(=O)NCC#Cc2ccc(C#CCNC(=O)CCCCCNC(=O)CN(Cc3ccccc3)Cc3c(-c4ccc(NC(=O)NCC)cc4)nc4n(Cc5c(F)cccc5F)cc(C(=O)OCC)c(=O)n34)cc2)Cc2ccccc2)cc1 | – |
